Results on four molecules are retold here after ChEMBL document CHEMBL3259541, “Synthesis and biological evaluation of antimetastatic agents predicated upon dihydromotuporamine C and its carbocyclic derivatives” (J Med Chem, 2014).

Data set [1] is described as follows: Antimigratory activity against human L3.6PL cells assessed as cell migration inhibition at 0.6 uM after 48 hrs incubation by wound healing assay in presence of 250 uM aminoguanidine treated 24 hrs prior compound addition. It counts as functional.
Data set [2] is described as follows: Antimigratory activity against human L3.6PL cells assessed as cell migration inhibition at 2 uM after 48 hrs incubation by wound healing assay in presence of 250 uM aminoguanidine treated 24 hrs prior compound addition. It counts as functional.
Data set [3] concerns CHO-MG. Briefly: Cytotoxicity against polyamine transporter deficient CHO-MG cells assessed as cell growth after 48 hrs incubation by MTS assay in presence of 1 mM aminoguanidine. The settings on record: Cricetulus griseus. It counts as ADME, cell-based. The method, boiled down: (§1)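 CHO and polyamine-transport-deficient CHO-MG* cells pretreated 24 h with 1 mM aminoguanidine, then exposed to compound for 48 h at 37 °C. Triplicate. IC50 taken as 50% growth inhibition. PTS selectivity expressed as the CHO-MG*/CHO IC50 ratio.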
A general note: Tetrazolium assays rely on reduction of a dye to a coloured formazan, in cell work by metabolically active cells.

The subject of data set [4] is CHO. Briefly: Cytotoxicity against CHO cells assessed as cell growth after 48 hrs incubation by MTS assay in presence of 1 mM aminoguanidine. It counts as cell-based. The settings on record: Cricetulus griseus. The method, boiled down:
as §1

Data set [5] concerns polyamine transporter. Nature of the data set: Selectivity ratio of IC50 for polyamine transporter deficient CHO-MG cells to IC50 for CHO cells by MTS assay. It counts as ADME, cell-based, Cricetulus griseus. The conditions noted are these: chinese hamster, polyamine transporter deficient CHO-MG cells and CHO cells; read-out: Ratio IC50. Summed up:
as §1

The nature of data set [6]: Cytotoxicity against human L3.6PL cells assessed as inhibition of cell growth after 48 hrs incubation by MTS assay in presence of 250 uM aminoguanidine treated 24 hrs prior compound addition. It counts as functional, cell-based. The settings on record: for IC50: Homo sapiens, L3.6pl. Summed up:
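L3.6pl cells pretreated 24 h with 250 μM aminoguanidine, then incubated with compound for 48 h at 37 °C. Triplicate. IC50 is the concentration giving 50% growth inhibition and IC5 the concentration giving 5% inhibition, both versus untreated control.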

Data set [7] in a line: Antimigratory activity against human L3.6PL cells assessed as cell migration inhibition at 1 uM after 48 hrs incubation by wound healing assay in presence of 250 uM aminoguanidine treated 24 hrs prior compound addition. It counts as functional.
Data set [8] concerns L3.6pl. Briefly: Antimigratory activity against human L3.6PL cells assessed as cell migration inhibition after 48 hrs incubation by wound healing assay in presence of 250 uM aminoguanidine treated 24 hrs prior compound addition. It counts as functional, cell-based.

What is called IC50 is the concentration that gives 50% inhibition. Regarding `Cl.NCCCNCCCNC1CCCCCCCCCCCCCC1`, the results for the “inhibition (INH)” value in data set [1] and in data set [2] were 19.3% and 32.9%, respectively. For the same molecule, the IC50 was found to be 5.95 µM in data set [3], 2.84 µM in data set [4] and 2.8 µM in data set [6]. The selectivity ratio in data set [5] is 2.1. The IC5 in data set [6] was found to be 2 µM.

As for `Cl.NCCCCNCCCCN1CCCCCCCCCCCCCC1`, the “inhibition (INH)” value stood at 16.7% in data set [1] and 29.6% in data set [7]. Further, the IC50 was 4.67 µM in data set [3], 4.38 µM in data set [4] and 1.8 µM in data set [6]. In data set [5], the selectivity ratio was found to be 1. For the same molecule, the IC5 in data set [6] came out at 1 µM.

As to `Cl.NCCCCNCCCCNCC1CCCCCCCCCCCCCC1`, the IC50 was 45.5 µM in data set [3], 47.8 µM in data set [4] and 48.7 µM in data set [6]. Besides, the selectivity ratio in data set [5] is 1. Also, in data set [6], the IC5 was 40 µM. For the same molecule, the inhibition result in data set [8] was “Dose-dependent effect”.

Turning to `Cl.NCCCCNCCCCNC1CCCCCCCCCCCCCC1`, the IC50 came out at 5.18 µM in data set [3], 4.53 µM in data set [4] and 2.8 µM in data set [6]. Also, the selectivity ratio in data set [5] worked out at 1. Further, the IC5 in data set [6] turned out to be 2 µM.
